According to ChEMBL document CHEMBL1137560, “Synthesis and monoamine oxidase inhibitory activity of new pyridazine-, pyrimidine- and 1,2,4-triazine-containing tricyclic derivatives” (J Med Chem, 2007):

Key:
[1] = biological target: T1, Amine oxidase [flavin-containing] A (Rattus norvegicus, UniProt P21396); experiment: Inhibition of MAOA in rat brain mitochondria at 10 uM
T1 sequence (P21396 whole entry): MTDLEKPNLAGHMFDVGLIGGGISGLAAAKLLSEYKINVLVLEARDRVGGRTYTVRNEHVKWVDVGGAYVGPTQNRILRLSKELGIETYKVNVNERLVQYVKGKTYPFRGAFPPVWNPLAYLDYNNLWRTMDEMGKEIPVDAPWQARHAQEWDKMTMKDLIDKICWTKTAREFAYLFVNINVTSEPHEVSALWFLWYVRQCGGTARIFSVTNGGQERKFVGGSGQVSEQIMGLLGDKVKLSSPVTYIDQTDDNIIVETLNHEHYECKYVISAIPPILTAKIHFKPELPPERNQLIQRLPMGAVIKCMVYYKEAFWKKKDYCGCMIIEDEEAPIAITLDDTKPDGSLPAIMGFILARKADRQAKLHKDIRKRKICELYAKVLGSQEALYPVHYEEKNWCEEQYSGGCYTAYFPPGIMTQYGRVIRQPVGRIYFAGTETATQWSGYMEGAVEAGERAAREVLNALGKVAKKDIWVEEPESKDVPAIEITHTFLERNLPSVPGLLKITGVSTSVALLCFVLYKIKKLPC

[2] = biological target: T2, Amine oxidase [flavin-containing] B (Rattus norvegicus, UniProt P19643); experiment: Inhibition of MAOB in rat brain mitochondria
T2 sequence (P19643 whole entry): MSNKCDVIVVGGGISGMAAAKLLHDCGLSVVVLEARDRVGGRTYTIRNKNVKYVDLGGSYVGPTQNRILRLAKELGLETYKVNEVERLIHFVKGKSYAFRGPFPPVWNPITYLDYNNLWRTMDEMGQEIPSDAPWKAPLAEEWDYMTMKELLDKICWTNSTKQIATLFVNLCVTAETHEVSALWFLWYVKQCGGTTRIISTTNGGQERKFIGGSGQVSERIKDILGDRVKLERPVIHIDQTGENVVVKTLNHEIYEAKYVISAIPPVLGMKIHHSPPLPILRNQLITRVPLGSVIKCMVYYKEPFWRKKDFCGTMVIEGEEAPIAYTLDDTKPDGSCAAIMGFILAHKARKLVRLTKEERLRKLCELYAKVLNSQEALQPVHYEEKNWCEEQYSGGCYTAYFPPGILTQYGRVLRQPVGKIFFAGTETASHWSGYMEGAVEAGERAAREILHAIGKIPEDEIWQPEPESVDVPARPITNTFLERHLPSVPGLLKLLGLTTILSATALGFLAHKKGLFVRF
How it was run: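 MAO-B measured in rat brain mitochondrial suspension after 5 min preincubation with clorgyline. Incubations at pH 7.40 (isotonic phosphate/KCl) and 37 °C, 5% DMSO cosolvent. Kynuramine 60 µM (its KM); 4-hydroxyquinoline formation read continuously at 314 nm. Highest concentration 100 µM; IC50 derived by hyperbolic equation fit.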

[3] = biological target: T2, Amine oxidase [flavin-containing] B; experiment: Inhibition of MAOB in rat brain mitochondria at 10 uM
[4] = biological target: T1, Amine oxidase [flavin-containing] A; experiment: Inhibition of MAOA in rat brain mitochondria
How it was run: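 Rat brain mitochondrial suspension, isotonic Na2HPO4/KH2PO4–KCl buffer, pH 7.40, 37 °C, with 5% DMSO cosolvent. Preincubated 5 min with selegiline to isolate MAO-A. Continuous spectrophotometric assay: 90 µM kynuramine (its KM) oxidized to 4-hydroxyquinoline, followed at 314 nm. Top concentration tested 100 µM; IC50 calculated from a hyperbolic equation.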

[5] = biological target: T1, Amine oxidase [flavin-containing] A; experiment: Inhibition of MAOA in rat brain mitochondria at 50 uM
[6] = biological target: T2, Amine oxidase [flavin-containing] B; experiment: Inhibition of MAOB in rat brain mitochondria at 50 uM
[7] = biological target: T2, Amine oxidase [flavin-containing] B; experiment: Inhibition of MAOB in rat brain mitochondria at 25 uM
How it was run: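 Rat brain mitochondrial suspension, pre-treated 5 min with clorgyline to isolate MAO-B. Kynuramine substrate at 60 µM (its KM) in isotonic Na2HPO4/KH2PO4/KCl buffer, pH 7.40, 37 °C, with 5% DMSO cosolvent. 4-Hydroxyquinoline formation followed continuously at 314 nm. Percent inhibition taken at the compound's maximum solubility; means ± SEM of three experiments, each run in duplicate.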

[8] = biological target: T2, Amine oxidase [flavin-containing] B; experiment: Inhibition of MAOB in rat brain mitochondria at 20 uM
[9] = biological target: T2, Amine oxidase [flavin-containing] B; experiment: Inhibition of MAOB in rat brain mitochondria at 1 uM
[10] = biological target: T1, Amine oxidase [flavin-containing] A; experiment: Inhibition of MAOA in rat brain mitochondria at 1 uM

inhibition at 10 µM [1]	IC50 [2]	IC50 [4]	Compound	also measured
0%	2.51 µM	–	O=C1c2ccccc2-c2nnc(COc3ccccc3)cc21	–
0%	–	–	O=C1c2ccccc2-c2nnc(COc3ccc(C(F)(F)F)cc3)cc21	inhibition at 10 µM [3]: 48%
–	55 µM	> 100 µM	O=C1c2ccccc2-c2nnc(OCc3ccccc3)cc21	–
–	38 µM	–	O=C1c2ccccc2-c2nn(-c3ccccc3)c(=O)cc21	inhibition at 50 µM [5]: 46%
12%	–	–	Nc1cccc(-c2nnc3c(n2)-c2ccccc2C3=O)c1	inhibition at 10 µM [3]: 17%
–	–	29.7 µM	c1ccc2c(c1)nnc1c3ccccc3[nH]c21	inhibition at 50 µM [6]: 29%
23%	0.08 µM	–	O=C1c2ccccc2-c2nc(-c3cccc([N+](=O)[O-])c3)nnc21	–
–	13 µM	16.7 µM	c1ccc(-c2ncc3c(n2)Cc2ccccc2-3)cc1	–
–	–	18 µM	c1ccc(-c2ncc3c(n2)-c2ccccc2C3)cc1	inhibition at 20 µM [8]: 37%
–	34 µM	21.6 µM	O=C1c2ccccc2-c2ncnc(-c3ccccc3)c21	–
12%	1.9 µM	–	O=C1c2ccccc2-c2nnc(COc3ccc(F)cc3)cc21	–
–	> 100 µM	30.8 µM	O=C(c1ccccc1)c1cnncc1-c1ccc(Cl)cc1	–
–	9.4 µM	47.1 µM	Cc1ncc2c(n1)C(=O)c1ccccc1-2	–
–	–	–	O=C1c2ccccc2-c2cnc(-c3cccc([N+](=O)[O-])c3)nc21	inhibition at 1 µM [9]: 12%; inhibition at 1 µM [10]: 5%
3%	0.912 µM	–	O=C1c2ccccc2-c2nnc(-c3cccc([N+](=O)[O-])c3)nc21	–
21%	6.31 µM	–	O=C1c2ccccc2-c2nc(-c3ccccc3)nnc21	–

Compound	inhibition at 10 µM [1]	IC50 [2]	IC50 [4]	also measured
c1ccc2c(c1)CCc1c-2[nH]c2ccccc12	–	–	12 µM	inhibition at 25 µM [7]: 38%
